One assay addresses T1, COX-2 (Ovis aries, UniProt P79208).
T1 sequence (P79208 17-603): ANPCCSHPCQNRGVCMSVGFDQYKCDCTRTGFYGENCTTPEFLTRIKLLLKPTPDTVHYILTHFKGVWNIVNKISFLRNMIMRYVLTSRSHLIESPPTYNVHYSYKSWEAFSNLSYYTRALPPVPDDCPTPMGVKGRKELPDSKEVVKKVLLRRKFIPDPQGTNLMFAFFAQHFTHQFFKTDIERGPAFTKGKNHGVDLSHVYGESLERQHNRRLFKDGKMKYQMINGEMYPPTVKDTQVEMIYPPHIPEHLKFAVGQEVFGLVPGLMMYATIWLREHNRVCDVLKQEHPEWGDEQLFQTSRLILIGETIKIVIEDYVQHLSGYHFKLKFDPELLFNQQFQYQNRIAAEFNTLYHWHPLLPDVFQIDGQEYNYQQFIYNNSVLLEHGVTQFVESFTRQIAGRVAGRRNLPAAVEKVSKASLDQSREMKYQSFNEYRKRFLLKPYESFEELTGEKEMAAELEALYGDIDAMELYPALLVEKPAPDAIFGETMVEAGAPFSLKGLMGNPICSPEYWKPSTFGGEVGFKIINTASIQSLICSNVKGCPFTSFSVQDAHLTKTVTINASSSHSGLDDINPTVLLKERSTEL
Description: COX-2 colorimetric assay. It counts as biochemical, ovine. In a few lines: (§1)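 Ovine COX-1 or COX-2 was diluted with hemin in 0.1 M Tris-HCl, pH 8. Test compound or vehicle was preincubated with enzyme for 5 min at 25°C. Colorimetric substrate was added, then arachidonic acid, and the reaction ran 5 min more at 25°C. Activity was read as substrate absorbance at 590 nm.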

The target in a further assay is human recombinant PDE5 (Homo sapiens, UniProt O76074). Description: PDE5 inhibition, IMAP fluorescence polarization assay. It counts as biochemical. Particulars: for inhibition at 50 µM: read-out: PDE5 % inh at 50 (μM); for fold reduction in PDE5 inhibitory potency compared to compound 7: vs compound 7 (4-COOH, 4-chlorophenyl). On the technique in general: In fluorescence polarisation assays a small probe gives low polarisation when free and higher when bound to something large.

Assay [1] relates to intracellular cGMP levels in HEK293 cells. Nature of the assay: Luciferase cGMP biosensor assay. Format: cell-based, human. Particulars: for intracellular cGMP levels (luminescence), concentration dependence: pretreated with sodium nitroprusside. Put shortly:
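HEK293 cells stably expressing a GloSensor cGMP-40F construct (human PDE5A GAF-A fused to firefly luciferase) were G418-selected. Cells were seeded at 6×10⁴/well and attached overnight in DMEM + 10% FBS at 37°C, 5% CO2. They were preincubated at room temperature in CO2-independent medium with 10% FBS and 5 mmol/L luciferin. 50 μM sodium nitroprusside was added together with test compound, and luminescence was read every minute for 1 h.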

In the next assay the target is T2, COX-1 (Ovis aries, UniProt P05979).
T2 sequence (P05979 25-600): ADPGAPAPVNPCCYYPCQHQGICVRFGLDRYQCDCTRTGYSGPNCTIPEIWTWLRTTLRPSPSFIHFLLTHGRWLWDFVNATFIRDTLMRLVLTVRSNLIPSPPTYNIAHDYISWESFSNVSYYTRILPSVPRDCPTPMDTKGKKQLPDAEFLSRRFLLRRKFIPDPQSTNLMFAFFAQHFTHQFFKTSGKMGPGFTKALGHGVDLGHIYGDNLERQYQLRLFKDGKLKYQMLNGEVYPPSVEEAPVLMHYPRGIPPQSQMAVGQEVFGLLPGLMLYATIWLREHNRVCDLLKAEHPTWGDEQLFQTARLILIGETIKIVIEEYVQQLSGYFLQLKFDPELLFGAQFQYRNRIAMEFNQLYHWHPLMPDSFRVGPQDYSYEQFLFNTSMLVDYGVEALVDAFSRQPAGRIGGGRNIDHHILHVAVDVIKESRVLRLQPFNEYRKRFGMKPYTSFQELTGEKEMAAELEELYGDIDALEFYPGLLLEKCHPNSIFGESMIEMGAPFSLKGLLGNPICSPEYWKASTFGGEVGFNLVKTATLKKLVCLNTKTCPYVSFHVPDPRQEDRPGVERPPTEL
Description: COX-1 colorimetric assay. Format: biochemical, ovine. The note with it: screening concentration 100 μM. Put shortly: as §1

Each structure is given as a SMILES string. pIC50: −log10 of the molar value.

One may read the pIC50 as the negative decadic logarithm of the IC50, by convention in mol/L. As for `CC(C)(C)C1=NN(c2ccc(S(=O)(=O)O)cc2)C(c2ccc(Cl)cc2)C1` (stereo not drawn) [Compound 32, 4-(3-tert-Butyl-5-(4-chlorophenyl)-4,5-dihydro-1H-pyrazol-1-yl)benzenesulfonic acid], the negative logarithm of the IC50 (pIC50) on COX-2 is 4.07. Further, at human recombinant PDE5, the pIC50 is 5.06, the inhibition at 50 µM was 85% and the “fold reduction in PDE5 inhibitory potency compared to compound 7” value is “about 2 fold”.

As to `CCOc1ccc(C2CC(C(C)(C)C)=NN2c2ccc(C(=O)O)cc2)cc1` (stereo not drawn) [Compound 19, 4-(3-(tert-Butyl)-5-(4-ethoxyphenyl)-4,5-dihydro-1H-pyrazol-1-yl)benzoic acid], the “relative potency/efficacy in increasing intracellular cGMP levels” value in assay [1] (comparison among tadalafil, celecoxib, 11 and 19) is listed as “substantially higher efficacy”. Besides, the “intracellular cGMP levels (luminescence), concentration dependence” value in assay [1] is listed as “concentration-dependent increase”. In addition, the inhibition at 50 µM on human recombinant PDE5 is 95.3%.

Turning to `CC(C)(C)C1=NN(c2ccc(S(=O)(=O)O)cc2)C(c2ccc(F)cc2)C1` (stereo not drawn) [Compound 31, 4-(3-tert-Butyl-5-(4-fluorophenyl)-4,5-dihydro-1H-pyrazol-1-yl) benzenesulfonic acid], the values for the pIC50 against COX-2 and on human recombinant PDE5 were 4.10 and 5.03, respectively. The inhibition at 50 µM at human recombinant PDE5 stood at 80%.

With `CC(C)(C)C1=NN(c2ccc(S(N)(=O)=O)cc2)C(c2ccc(Cl)cc2)C1` (stereo not drawn) [Compound 33, 4-(3-tert-Butyl-5-(4-chlorophenyl)-4,5-dihydro-1H-pyrazol-1-yl)benzenesulfonamide], the pIC50 against COX-2 is 4.47. At human recombinant PDE5, the negative logarithm of the IC50 (pIC50) was 4.31, the inhibition at 50 µM turned out to be 57.5% and the “fold reduction in PDE5 inhibitory potency compared to compound 7” value is given as “about 15 fold”.

`CN1CC(=O)N2[C@H](c3ccc4c(c3)OCO4)c3[nH]c4ccccc4c3C[C@@H]2C1=O` [Tadalafil, tadalafil, reference compound]: the “intracellular cGMP levels (luminescence), concentration dependence” value in assay [1] is listed as “concentration-dependent increase”.

`Cc1ccc(C2CC(C(C)(C)C)=NN2c2ccc(C(=O)O)cc2)cc1` (stereo not drawn) [Compound 22, 4-(3-tert-Butyl-5-p-tolyl-4,5-dihydro-1H-pyrazol-1-yl)benzoic acid]: on COX-1, the “COX1 inhibition at 100 μM” value is given as “no COX inhibition”. The “COX2 inhibition at 100 μM” value on COX-2 (screening concentration 100 μM) is on record as “no COX inhibition”. In addition, the “fold improvement in PDE5 inhibitory activity compared to celecoxib” value on human recombinant PDE5 (ratio of IC50 vs celecoxib) came out at 4 fold. The inhibition at 50 µM on human recombinant PDE5 is 93%.

Regarding `CC(C)(C)C1=NN(c2ccc(C(=O)O)cc2)C(c2ccco2)C1` (stereo not drawn) [Compound 27, 4-(3-tert-Butyl-5-(furan-2-yl)-4,5-dihydro-1H-pyrazol-1-yl)benzoic acid], the “PDE5 inhibitory activity (in words)” value at human recombinant PDE5 (SAR statement vs parent compound) was “detrimental to the activity”. Moreover, the inhibition at 50 µM on human recombinant PDE5 was determined as 23.6%.

Regarding `CC(C)(C)C1=NN(c2cccc(C(=O)O)c2)C(c2ccc(Cl)cc2)C1` (stereo not drawn) [Compound 29, 3-(3-tert-Butyl-5-(4-chlorophenyl)-4,5-dihydro-1H-pyrazol-1-yl)benzoic acid], at human recombinant PDE5, the inhibition at 50 µM was determined as 100% and the “fold reduction in PDE5 inhibitory potency compared to compound 7” value came to 3 fold.

`CC(C)(C)C1=NN(c2ccc(C(=O)O)cc2)C(c2c(Cl)cccc2Cl)C1` (stereo not drawn) [Compound 13, 4-(3-(tert-Butyl)-5-(2,6-dichlorophenyl)-4,5-dihydro-1H-pyrazol-1-yl)benzoic acid]: on human recombinant PDE5, the pIC50 is 4.54 and the inhibition at 50 µM amounted to 99.1%.

Consider `CC(C)(C)C1=NN(c2ccc(C(=O)O)cc2)C(c2ccc(C#N)cc2)C1` (stereo not drawn) [Compound 23, 4-(3-tert-Butyl-5-(4-cyanophenyl)-4,5-dihydro-1H-pyrazol-1-yl)benzoic acid], for which, on human recombinant PDE5, the negative logarithm of the IC50 (pIC50) is 4.86 and the inhibition at 50 µM worked out at 75%.

Turning to `CC(C)(C)C1=NN(c2ccc(C(=O)O)cc2)C(c2cccc([N+](=O)[O-])c2)C1` (stereo not drawn) [Compound 20, 4-(3-tert-Butyl-5-(3-nitrophenyl)-4,5-dihydro-1H-pyrazol-1-yl)benzoic acid], on human recombinant PDE5, the negative-log IC50 (pIC50) was 5.49 and the inhibition at 50 µM was found to be 87.6%.

`CC(C)(C)C1=NN(c2ccc(C(=O)O)cc2)C(c2ccc([N+](=O)[O-])cc2)C1` (stereo not drawn) [Compound 21, 4-(3-tert-Butyl-5-(4-nitrophenyl)-4,5-dihydro-1H-pyrazol-1-yl)benzoic acid]: the inhibition at 50 µM at human recombinant PDE5 is 91%.

For the origin of these results see PMC7686114 (Bioorganic chemistry, 2020).
